IC50 and Ki data for four molecules are collected here from ChEMBL document CHEMBL1135021, “Biotinylated lithocholic acids for affinity chromatography of mammalian DNA polymerases alpha and beta” (Bioorg Med Chem Lett, 2002).

Assay [1] deals with T1, DNA polymerase beta (Rattus norvegicus, UniProt P06766). Put plainly: Inhibitory effect on the activity of rat DNA polymerase beta was determined by inhibitory dose curves. The essentials:
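Rat DNA pol β, 0.05 units, with poly(dA)/oligo(dT)12-18 template-primer and dTTP substrate. Compounds in DMSO at various concentrations, sonicated 30 s, then preincubated with enzyme in 50 mM Tris–HCl pH 7.5, 1 mM DTT, 50% glycerol, 0.1 mM EDTA at 0 °C for 10 min before addition to the reaction mix. Activity without compound was set as 100%, and IC50 was read from dose–response curves.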

In assay [2] the test system is Nucleic Acid. Put plainly: Inhibitory effect on the activity of calf thymus DNA polymerase alpha was determined by inhibitory dose curves. It is filed as nucleic-acid assay, Bos taurus. A digest of the protocol: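 Calf thymus DNA pol α (immunoaffinity-purified), 0.05 units, with poly(dA)/oligo(dT)12-18 template-primer and dTTP substrate. Compounds in DMSO at various concentrations, sonicated 30 s, then preincubated with enzyme in 50 mM Tris–HCl pH 7.5, 1 mM DTT, 50% glycerol, 0.1 mM EDTA at 0 °C for 10 min before addition to the reaction mix. Activity without compound was set as 100%, and IC50 was read from dose–response curves.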

In assay [3] the target is T1, DNA polymerase beta. In words: Inhibition constant at a concentration of 5 uM on rat DNA polymerase beta as a function of nucleotide substrate concentration. A digest of the protocol:
(§1)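 Rat DNA pol β (0.05 units final) with poly(dA)/oligo(dT)12-18 (2/1) as template-primer and dTTP as nucleotide substrate. Inhibitor was dissolved in DMSO, sonicated 30 s, then preincubated with enzyme at 0 °C for 10 min in 50 mM Tris-HCl pH 7.5, 1 mM DTT, 50% glycerol and 0.1 mM EDTA. The mix was added to standard reactions with template-primer or dTTP varied. Ki came from double-reciprocal and Dixon plots.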

The target of assay [4] is T1, DNA polymerase beta. In words: Inhibition constant at a concentration of 5 uM on rat DNA polymerase beta as a function of template primer dose. A digest of the protocol:
as §1

Assay [5] has as its target Nucleic Acid. In words: Inhibition constant at a concentration of 25 uM on calf DNA polymerase alpha as a function of nucleotide substrate concentration. It is filed as nucleic-acid assay, Bos taurus. A digest of the protocol:
(§2)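 Calf thymus DNA pol α (immunoaffinity-purified), 0.05 units. Compound in DMSO, sonicated 30 s, preincubated with enzyme in 50 mM Tris–HCl pH 7.5, 1 mM DTT, 50% glycerol, 0.1 mM EDTA at 0 °C for 10 min. Activity measured varying poly(dA)/oligo(dT)12-18 (2/1) template-primer or dTTP nucleotide substrate. Km and Vmax were taken from double reciprocal plots and Ki from Dixon plots.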

In assay [6] the target is Nucleic Acid. Put plainly: Inhibition constant at a concentration of 25 uM on calf DNA polymerase alpha as a function of template primer dose. Type of assay: nucleic-acid assay, Bos taurus. A digest of the protocol:
as §2

The target of assay [7] is T1, DNA polymerase beta. In words: Inhibition constant at a concentration of 10 uM on rat DNA polymerase beta as a function of nucleotide substrate concentration. A digest of the protocol:
(§3)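 Kinetic runs used calf thymus pol α or rat pol β (0.05 units each) preincubated with compound at 0 °C for 10 min in Tris–HCl pH 7.5/DTT/glycerol/EDTA buffer. Either poly(dA)/oligo(dT)12–18 (2/1) template-primer or dTTP substrate was varied. Km and Vmax came from double reciprocal plots, Ki from Dixon plots.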

Assay [8] addresses T1, DNA polymerase beta. In words: Inhibition constant at a concentration of 10 uM on rat DNA polymerase beta as a function of template primer dose. The essentials:
as §3

For assay [9], the target named is Nucleic Acid. Put plainly: Inhibition constant at a concentration of 5 uM on calf DNA polymerase alpha as a function of template primer dose. Type of assay: nucleic-acid assay, Bos taurus. A digest of the protocol: as §3
Assay [10] deals with Nucleic Acid. Put plainly: Inhibitory effect on the activity of mammalian DNA polymerase alpha was determined by inhibitory dose curves. It is filed as nucleic-acid assay, Bos taurus. A digest of the protocol:
(§4)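 Calf thymus pol α (immunoaffinity-purified) and rat pol β, 0.05 units each final, with poly(dA)/oligo(dT)12–18 (2/1) and dTTP. Compounds in DMSO, sonicated 30 s, then preincubated with enzyme at 0 °C for 10 min in 50 mM Tris–HCl pH 7.5, 1 mM DTT, 50% glycerol, 0.1 mM EDTA. Mixtures added to standard reactions; activity without compound taken as 100%. IC50 from dose–response curves.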

Assay [11] has as its target Nucleic Acid. In words: Inhibition constant at a concentration of 5 uM on calf DNA polymerase alpha as a function of nucleotide substrate concentration. It is filed as nucleic-acid assay, Bos taurus. A digest of the protocol: as §3
Assay [12] deals with T1, DNA polymerase beta. In words: Inhibitory effect on the activity of mammalian DNA polymerase beta was determined by inhibitory dose curves. The essentials:
as §4

As for `C[C@H](CCC(=O)O)[C@H]1CC[C@H]2[C@@H]3CCC4C[C@@H](OC(=O)CCNC(=O)CCCCCNC(=O)CCCCC5SCC6NC(=O)NC65)CC[C@]4(C)[C@H]3CC[C@]12C` (stereo partly specified), the IC50 came to 46 µM against DNA polymerase beta [1] and 42 µM in the assay with Nucleic Acid [2].

`C[C@H](CCC(=O)O)[C@H]1CC[C@H]2[C@@H]3CCC4C[C@@H](O)CC[C@]4(C)[C@H]3CC[C@]12C` (stereo partly specified): the IC50 is 11 µM on DNA polymerase beta [1] and 40 µM with Nucleic Acid [2]. Moreover, the Ki is 6.6 µM on DNA polymerase beta [3], 4.7 µM on DNA polymerase beta [4], 22.5 µM on Nucleic Acid [5] and 15.3 µM at Nucleic Acid [6].

For the molecule `C[C@H](CCC(=O)O)[C@H]1CC[C@H]2[C@@H]3CCC4C[C@@H](OC(=O)CCNC(=O)CCCCC5SCC6NC(=O)NC65)CC[C@]4(C)[C@H]3CC[C@]12C` (stereo partly specified), the results for the IC50 at DNA polymerase beta [1] and in the assay on Nucleic Acid [2] were 31 µM and 29 µM, respectively.

As to `C[C@H](CCC(=O)O)[C@H]1CC[C@H]2[C@@H]3CCC4C[C@@H](OC(=O)CCNC(=O)CCCCCNC(=O)CCCCCNC(=O)CCCCC5SCC6NC(=O)NC65)CC[C@]4(C)[C@H]3CC[C@]12C` (stereo partly specified), the Ki on DNA polymerase beta [7] turned out to be 20.1 µM; at DNA polymerase beta [8] it was 12.8 µM; on Nucleic Acid [9] it was 7.7 µM; on Nucleic Acid [11] it was 5.5 µM. For the same molecule, the IC50 came to 10 µM at Nucleic Acid [10] and 32 µM against DNA polymerase beta [12].
